Test results from ChEMBL document CHEMBL3593207, “Imidazole clubbed 1,3,4-oxadiazole derivatives as potential antifungal agents” (2015).
In brackets after ≈: the same amount, converted by molar mass.

Assays:
Candida albicans [1] = assay: Inhibition of ergosterol biosynthesis in Candida albicans ATCC 10261 assessed as ergosterol content at MIC after 16 hrs by spectrophotometer analysis; type: functional; design: scale not given: the % may be the effect or the level left
Procedure, shortened: (§1)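 Cells were pelleted and washed, and wet weight taken. Pellets were saponified in 25% alcoholic KOH at 85 °C for 1 h. Sterols were extracted into n-heptane/water. Ergosterol content is expressed relative to untreated control cells.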

Candida albicans [2] = assay: Antifungal activity against Candida albicans ATCC 10261 at half MIC after 48 hrs by disc diffusion assay; type: functional
Procedure, shortened: (§2)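 Cells (10^3 cells ml−1) grown in YPD were mixed into molten agar (~40 °C) and poured into 100-mm plates. Filter discs (4 mm) were spotted with 10 µl of compound at 1/2 × MIC, MIC or 2 × MIC. Fluconazole and 1% DMSO were the controls. Plates were incubated at 37 °C for 48 h and inhibition zone diameters recorded in mm.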

Candida tropicalis [3] = assay: Cytotoxicity against Candida tropicalis ATCC 750 at 1/4 MIC after 24 hrs by WST1 assay
Candida tropicalis [4] = assay: Cytotoxicity against Candida tropicalis ATCC 750 at 1/2 MIC after 24 hrs by WST1 assay
Candida tropicalis [5] = assay: Inhibition of ergosterol biosynthesis in Candida tropicalis 2029 assessed as ergosterol content at 1/2 MIC after 16 hrs by spectrophotometer analysis; type: functional; design: scale not given: the % may be the effect or the level left; procedure, shortened: as §1
Candida tropicalis [6] = assay: Inhibition of ergosterol biosynthesis in Candida tropicalis ATCC 750 assessed as ergosterol content at 1/2 MIC after 16 hrs by spectrophotometer analysis; type: functional; design: scale not given: the % may be the effect or the level left; procedure, shortened: as §1
Candida tropicalis [7] = assay: Antifungal activity against clinical isolates of Candida tropicalis 2029 by broth microdilution assay; type: functional
Procedure, shortened: (§3)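 CLSI M27-A3 broth microdilution. Compounds diluted to 1 mg/ml in 1% DMSO. Fluconazole (1 mg/ml) served as positive control, 1% DMSO as vehicle control, with media and culture controls. Triplicate at each concentration, repeated thrice. Inocula came from YPDA stocks subcultured in broth for 48 h at 37 °C.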

Candida albicans [8] = assay: Antifungal activity against clinical isolates of Candida albicans 2779 by broth microdilution assay; type: functional; procedure, shortened: as §3
Candida albicans [9] = assay: Inhibition of ergosterol biosynthesis in Candida albicans 2323 assessed as ergosterol content at MIC after 16 hrs by spectrophotometer analysis; type: functional; design: scale not given: the % may be the effect or the level left; procedure, shortened: as §1
Candida albicans [10] = assay: Cytotoxicity against Candida albicans ATCC 10261 at 1/4 MIC after 24 hrs by WST1 assay; type: functional
Procedure, shortened: (§4)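 Candida cells were exposed to MIC and sub-MIC levels for 24 h in microplates, then to WST-1/CEC dye for 30 min at 37 °C. Plates were shaken 1 min and the reaction stopped with 1% SDS. Formazan was read at 450 nm. % cytotoxicity = 100 × (cell control − experimental)/cell control. Triplicates, mean ± SD.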

Candida tropicalis [11] = assay: Inhibition of ergosterol biosynthesis in Candida tropicalis 2356 assessed as ergosterol content at MIC after 16 hrs by spectrophotometer analysis; type: functional; design: scale not given: the % may be the effect or the level left; procedure, shortened: as §1
Candida albicans [12] = assay: Antifungal activity against clinical isolates of Candida albicans 2779 at 2 times MIC after 48 hrs by disc diffusion assay; type: functional; procedure, shortened: as §2
Candida albicans [13] = assay: Antifungal activity against Candida albicans ATCC 10261 by broth microdilution assay; type: functional; procedure, shortened: as §3
Candida albicans [14] = assay: Antifungal activity against clinical isolates of Candida albicans 2779 at half MIC after 48 hrs by disc diffusion assay; type: functional; procedure, shortened: as §2
Candida albicans [15] = assay: Inhibition of ergosterol biosynthesis in Candida albicans 2779 assessed as ergosterol content at 1/2 MIC after 16 hrs by spectrophotometer analysis; type: functional; design: scale not given: the % may be the effect or the level left; procedure, shortened: as §1
Candida tropicalis [16] = assay: Antifungal activity against clinical isolates of Candida tropicalis 2356 at MIC after 48 hrs by disc diffusion assay; type: functional; procedure, shortened: as §2
Candida albicans [17] = assay: Inhibition of ergosterol biosynthesis in Candida albicans ATCC 10261 assessed as ergosterol content at 1/2 MIC after 16 hrs by spectrophotometer analysis; type: functional; design: scale not given: the % may be the effect or the level left; procedure, shortened: as §1
Candida tropicalis [18] = assay: Antifungal activity against clinical isolates of Candida tropicalis 2029 at 2 times MIC after 48 hrs by disc diffusion assay; type: functional; procedure, shortened: as §2
Candida albicans [19] = assay: Inhibition of ergosterol biosynthesis in Candida albicans 2367 assessed as ergosterol content at 1/2 MIC after 16 hrs by spectrophotometer analysis; type: functional; design: scale not given: the % may be the effect or the level left; procedure, shortened: as §1
Candida albicans [20] = assay: Antifungal activity against clinical isolates of Candida albicans 2323 at 2 times MIC after 48 hrs by disc diffusion assay; type: functional; procedure, shortened: as §2
Candida tropicalis [21] = assay: Antifungal activity against clinical isolates of Candida tropicalis 2029 at MIC after 48 hrs by disc diffusion assay; type: functional; procedure, shortened: as §2
Candida tropicalis [22] = assay: Inhibition of ergosterol biosynthesis in Candida tropicalis 2356 assessed as ergosterol content at 1/2 MIC after 16 hrs by spectrophotometer analysis; type: functional; design: scale not given: the % may be the effect or the level left; procedure, shortened: as §1
Candida tropicalis [23] = assay: Antifungal activity against clinical isolates of Candida tropicalis 2356 by broth microdilution assay; type: functional; procedure, shortened: as §3
Candida tropicalis [24] = assay: Inhibition of ergosterol biosynthesis in Candida tropicalis ATCC 750 assessed as ergosterol content at MIC after 16 hrs by spectrophotometer analysis; type: functional; design: scale not given: the % may be the effect or the level left
Procedure, shortened: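 Cells were harvested, washed, and wet pellet weight recorded. Pellets were saponified in 3 mL 25% alcoholic KOH at 85 °C for 1 h, then sterols extracted into n-heptane. Ergosterol is expressed relative to untreated control cells.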

Candida albicans [25] = assay: Antifungal activity against clinical isolates of Candida albicans 2323 at MIC after 48 hrs by disc diffusion assay; type: functional; procedure, shortened: as §2
Candida albicans [26] = assay: Cytotoxicity against clinical isolates of Candida albicans 2779 at 1/4 MIC after 24 hrs by WST1 assay; type: functional; procedure, shortened: as §4
Candida albicans [27] = assay: Antifungal activity against clinical isolates of Candida albicans 2367 by broth microdilution assay; type: functional; procedure, shortened: as §3
Candida tropicalis [28] = assay: Antifungal activity against clinical isolates of Candida tropicalis 2356 at half MIC after 48 hrs by disc diffusion assay; type: functional; procedure, shortened: as §2
Candida albicans [29] = assay: Cytotoxicity against Candida albicans ATCC 10261 at MIC after 24 hrs by WST1 assay; type: functional; procedure, shortened: as §4
Candida albicans [30] = assay: Antifungal activity against Candida albicans ATCC 10261 at 2 times MIC after 48 hrs by disc diffusion assay; type: functional; procedure, shortened: as §2
Candida albicans [31] = assay: Inhibition of ergosterol biosynthesis in Candida albicans 2367 assessed as ergosterol content at MIC after 16 hrs by spectrophotometer analysis; type: functional; design: scale not given: the % may be the effect or the level left; procedure, shortened: as §1
Candida tropicalis [32] = assay: Antifungal activity against Candida tropicalis ATCC 750 at 2 times MIC after 48 hrs by disc diffusion assay; type: functional; procedure, shortened: as §2
Candida albicans [33] = assay: Antifungal activity against clinical isolates of Candida albicans 2367 at half MIC after 48 hrs by disc diffusion assay; type: functional; procedure, shortened: as §2
Candida albicans [34] = assay: Antifungal activity against clinical isolates of Candida albicans 2367 at MIC after 48 hrs by disc diffusion assay; type: functional; procedure, shortened: as §2
Candida tropicalis [35] = assay: Antifungal activity against Candida tropicalis ATCC 750 at half MIC after 48 hrs by disc diffusion assay; type: functional; procedure, shortened: as §2
Candida albicans [36] = assay: Antifungal activity against Candida albicans ATCC 10261 at MIC after 48 hrs by disc diffusion assay; type: functional; procedure, shortened: as §2
Candida tropicalis [37] = assay: Cytotoxicity against Candida tropicalis ATCC 750 at MIC after 24 hrs by WST1 assay
Candida albicans [38] = assay: Antifungal activity against clinical isolates of Candida albicans 2323 by broth microdilution assay; type: functional; procedure, shortened: as §3
Candida tropicalis [39] = assay: Antifungal activity against Candida tropicalis ATCC 750 at MIC after 48 hrs by disc diffusion assay; type: functional; procedure, shortened: as §2
Candida tropicalis [40] = assay: Antifungal activity against clinical isolates of Candida tropicalis 2029 at half MIC after 48 hrs by disc diffusion assay; type: functional; procedure, shortened: as §2
Candida albicans [41] = assay: Cytotoxicity against Candida albicans ATCC 10261 at 1/2 MIC after 24 hrs by WST1 assay; type: functional; procedure, shortened: as §4
Candida albicans [42] = assay: Inhibition of ergosterol biosynthesis in Candida albicans 2779 assessed as ergosterol content at MIC after 16 hrs by spectrophotometer analysis; type: functional; design: scale not given: the % may be the effect or the level left; procedure, shortened: as §1
Candida albicans [43] = assay: Inhibition of ergosterol biosynthesis in Candida albicans 2323 assessed as ergosterol content at 1/2 MIC after 16 hrs by spectrophotometer analysis; type: functional; design: scale not given: the % may be the effect or the level left; procedure, shortened: as §1
Candida tropicalis [44] = assay: Inhibition of ergosterol biosynthesis in Candida tropicalis 2029 assessed as ergosterol content at MIC after 16 hrs by spectrophotometer analysis; type: functional; design: scale not given: the % may be the effect or the level left; procedure, shortened: as §1
Candida albicans [45] = assay: Antifungal activity against clinical isolates of Candida albicans 2323 at half MIC after 48 hrs by disc diffusion assay; type: functional; procedure, shortened: as §2
Candida albicans [46] = assay: Antifungal activity against clinical isolates of Candida albicans 2367 at 2 times MIC after 48 hrs by disc diffusion assay; type: functional; procedure, shortened: as §2
Candida tropicalis [47] = assay: Antifungal activity against clinical isolates of Candida tropicalis 2356 at 2 times MIC after 48 hrs by disc diffusion assay; type: functional; procedure, shortened: as §2
Candida tropicalis [48] = assay: Antifungal activity against Candida tropicalis ATCC 750 by broth microdilution assay; type: functional; procedure, shortened: as §3
Candida albicans [49] = assay: Antifungal activity against clinical isolates of Candida albicans 2779 at MIC after 48 hrs by disc diffusion assay; type: functional; procedure, shortened: as §2

`CCc1ccnc(-c2nccn2Cc2nnc(-c3ccc([N+](=O)[O-])cc3)o2)c1` was tested, and the Activity (Candida albicans [1]) was 99%, the “inhibition zone (IZ)” value (Candida albicans [2]) was 3 mm and the Activity (Candida tropicalis [3]) was 15.6%. The Activity (Candida tropicalis [4]) was 35.57%, the Activity (Candida tropicalis [5]) was 52% and the Activity (Candida tropicalis [6]) was 57%. The MIC (Candida tropicalis [7]) was 16 µg/mL (≈ 42.5 µM), the MIC (Candida albicans [8]) was 32 µg/mL (≈ 85 µM) and the Activity (Candida albicans [9]) was 87%. The Activity (Candida albicans [10]) was 16.88%, the Activity (Candida tropicalis [11]) was 91% and the “inhibition zone (IZ)” value (Candida albicans [12]) was 11 mm. For the same compound, the MIC (Candida albicans [13]) was 8 µg/mL (≈ 21.3 µM), the “inhibition zone (IZ)” value (Candida albicans [14]) was 2 mm and the Activity (Candida albicans [15]) was 45%. For the same compound, the “inhibition zone (IZ)” value (Candida tropicalis [16]) was 4 mm, the Activity (Candida albicans [17]) was 43% and the “inhibition zone (IZ)” value (Candida tropicalis [18]) was 12 mm. For the same compound, the Activity (Candida albicans [19]) was 47%, the “inhibition zone (IZ)” value (Candida albicans [20]) was 9 mm and the “inhibition zone (IZ)” value (Candida tropicalis [21]) was 8 mm. For the same compound, the Activity (Candida tropicalis [22]) was 59%, the MIC (Candida tropicalis [23]) was 64 µg/mL (≈ 170 µM) and the Activity (Candida tropicalis [24]) was 100%. The “inhibition zone (IZ)” value (Candida albicans [25]) was 5 mm, the Activity (Candida albicans [26]) was 8.02% and the MIC (Candida albicans [27]) was 16 µg/mL (≈ 42.5 µM). For the same compound, the “inhibition zone (IZ)” value (Candida tropicalis [28]) was 1 mm, the Activity (Candida albicans [29]) was 57.94% and the “inhibition zone (IZ)” value (Candida albicans [30]) was 15 mm. The Activity (Candida albicans [31]) was 86%, the “inhibition zone (IZ)” value (Candida tropicalis [32]) was 14 mm and the “inhibition zone (IZ)” value (Candida albicans [33]) was 1 mm. For the same compound, the “inhibition zone (IZ)” value (Candida albicans [34]) was 5 mm, the “inhibition zone (IZ)” value (Candida tropicalis [35]) was 1 mm and the “inhibition zone (IZ)” value (Candida albicans [36]) was 11 mm. The Activity (Candida tropicalis [37]) was 57.94%, the MIC (Candida albicans [38]) was 16 µg/mL (≈ 42.5 µM) and the “inhibition zone (IZ)” value (Candida tropicalis [39]) was 9 mm. The “inhibition zone (IZ)” value (Candida tropicalis [40]) was 3 mm, the Activity (Candida albicans [41]) was 35.57% and the Activity (Candida albicans [42]) was 89%. For the same compound, the Activity (Candida albicans [43]) was 31%, the Activity (Candida tropicalis [44]) was 89% and the “inhibition zone (IZ)” value (Candida albicans [45]) was 0 mm. The “inhibition zone (IZ)” value (Candida albicans [46]) was 8 mm, the “inhibition zone (IZ)” value (Candida tropicalis [47]) was 9 mm and the MIC (Candida tropicalis [48]) was 16 µg/mL (≈ 42.5 µM). For the same compound, the “inhibition zone (IZ)” value (Candida albicans [49]) was 8 mm.
